{"source": "ChEMBL document CHEMBL5214998", "about": "“Development of Macrocyclic PRMT5-Adaptor Protein Interaction Inhibitors” (J Med Chem, 2022)", "key": {"PRMT5/MEP50 complex [1]": {"target": "T1, PRMT5/MEP50 complex (Homo sapiens, UniProt O14744)", "T1 sequence (O14744 whole entry)": "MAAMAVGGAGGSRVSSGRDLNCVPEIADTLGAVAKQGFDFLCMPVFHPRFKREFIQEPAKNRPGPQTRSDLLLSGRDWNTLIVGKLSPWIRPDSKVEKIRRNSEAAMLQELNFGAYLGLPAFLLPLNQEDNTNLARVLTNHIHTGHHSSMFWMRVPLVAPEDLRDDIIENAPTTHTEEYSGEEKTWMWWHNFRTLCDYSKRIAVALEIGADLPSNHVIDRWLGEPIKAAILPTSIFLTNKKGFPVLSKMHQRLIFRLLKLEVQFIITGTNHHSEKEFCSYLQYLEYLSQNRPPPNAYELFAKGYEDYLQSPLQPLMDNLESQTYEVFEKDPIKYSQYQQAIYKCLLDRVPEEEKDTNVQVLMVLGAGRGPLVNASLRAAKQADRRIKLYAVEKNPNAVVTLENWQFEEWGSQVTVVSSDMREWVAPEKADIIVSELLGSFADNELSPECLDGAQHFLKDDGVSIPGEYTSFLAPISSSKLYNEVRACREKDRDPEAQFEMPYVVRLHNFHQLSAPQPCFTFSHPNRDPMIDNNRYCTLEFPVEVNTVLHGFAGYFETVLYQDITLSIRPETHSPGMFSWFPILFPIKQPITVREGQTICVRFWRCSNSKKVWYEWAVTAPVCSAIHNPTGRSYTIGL", "T1 sequence (Q9BQA1 whole entry, further chain)": "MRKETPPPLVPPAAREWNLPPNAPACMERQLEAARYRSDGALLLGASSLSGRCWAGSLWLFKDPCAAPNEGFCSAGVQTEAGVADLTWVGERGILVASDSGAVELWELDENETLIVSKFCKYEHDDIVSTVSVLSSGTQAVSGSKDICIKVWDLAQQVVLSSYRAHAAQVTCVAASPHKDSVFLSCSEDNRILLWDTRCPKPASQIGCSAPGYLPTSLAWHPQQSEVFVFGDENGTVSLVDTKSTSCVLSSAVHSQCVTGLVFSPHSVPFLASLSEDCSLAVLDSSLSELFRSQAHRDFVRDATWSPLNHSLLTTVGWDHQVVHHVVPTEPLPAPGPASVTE", "experiment": "Binding affinity to PRMT5/MEP50 (unknown origin) assessed as inhibition constant by FITC- Competitive binding assay", "type": "protein-complex assay", "how_it_was_run": "(§1)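 Competitive FP: 1 nM FITC-labeled tracer peptide with PRMT5-MEP50 (194 nM with tracer 50; 600 nM with tracer 21); unlabeled peptide titrated as two-fold dilutions in 50 mM HEPES, 250 mM NaCl, 1 mM TCEP, 0.01% Tween 20, pH 8.0; room temperature up to 1 h 45 min; read 485/535 nm; triplicate.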"}, "PRMT5/MEP50 complex [2]": {"target": "T1, PRMT5/MEP50 complex", "experiment": "Inhibition of PRMT5/MEP50 (unknown origin) incubated for 1 to 2 hrs in presence of tracer 50 by competitive fluorescence polarization assay", "type": "protein-complex assay", "how_it_was_run": "as §1"}, "PRMT5/MEP50 complex [3]": {"target": "T1, PRMT5/MEP50 complex", "experiment": "Inhibition of PRMT5/MEP50 (unknown origin) incubated for 1 to 2 hrs in presence of tracer 21 by competitive fluorescence polarization assay", "type": "protein-complex assay", "how_it_was_run": "as §1"}, "[4]": {"experiment": "Stability in human U2OS cells assessed as half life incubated upto 24 hrs by HPLC analysis", "type": "ADME, cell-based", "conditions": "U2OS cell lysate"}, "PRMT5/MEP50 complex [5]": {"target": "PRMT5/MEP50 complex (Homo sapiens, UniProt O14744+Q9BQA1)", "sequence (O14744 whole entry)": "as the sequence (O14744 whole entry) above", "sequence (Q9BQA1 whole entry)": "as the sequence (Q9BQA1 whole entry, further chain) above", "experiment": "Binding affinity to PRMT5/MEP50 (unknown origin) assessed as dissociation constant by FITC- Competitive binding assay", "type": "protein-complex assay"}, "Flp-In-T-REx-293 [6]": {"system": "Flp-In-T-REx-293", "experiment": "Inhibition of PRMT5/RioK1 protein-protein interaction in human Flp-In-T-REx-293 cells over-expressed with GFP-RioK1 at 50 uM incubated for 2 hrs by immunoprecipitation assay", "type": "cell-based", "how_it_was_run": "(§2)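 S100 extracts from induced Flp-In T-REx 293 cells expressing GFP-tagged proteins were treated with peptide at 50 µM (or DMSO) for 1 h at room temperature. GFP-Trap beads were then added for 2 h at 4 °C and washed. Co-purified PRMT5, MEP50, RioK1 and pICln were detected by immunoblot with fluorescent secondary antibodies.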"}, "[7]": {"experiment": "Inhibition of full length human ICLN/PRMT5 (unknown origin) protein-protein interaction by fluorescence polarization assay"}, "Flp-In-T-REx-293 [8]": {"system": "Flp-In-T-REx-293", "experiment": "Inhibition of PRMT5/RioK1 protein-protein interaction in human Flp-In-T-REx-293 cells over-expressed with GFP-PRMT5 at 50 uM incubated for 2 hrs by immunoprecipitation assay", "type": "cell-based", "how_it_was_run": "as §2"}}, "note": "Calls of active or inactive are those of the source. The calls are words filed in the database; no cut-off is given here. Numbered stars: 1 amine (or outer) side, 2 acyl side, 3 side chain; on linkers, the order of the positions; unused ones are H or OH. Bridge positions count the residues as written; N and C are the ends. Square brackets hold non-standard residues; d marks the D form. Peptide text beside a SMILES is read from it. * marks the point of attachment. FITC = O=C1OC2(c3ccc(O)cc3Oc3cc(O)ccc32)c2ccc(NC(=S)*)cc21; Hag = O=C([C@H](CCC=[*:3])N[*:1])[*:2]; dAllylGly = C=CC[C@@H](N)C(=O)O"}
{"molecule": "Ac-VPGQFDDAD-NH2", "values": [{"measurement": "Ki", "setting": "PRMT5/MEP50 complex [1]", "value": 862, "unit": "nM"}, {"measurement": "IC50", "setting": "PRMT5/MEP50 complex [2]", "value": 5300, "unit": "nM"}, {"measurement": "IC50", "setting": "PRMT5/MEP50 complex [3]", "value": 2490, "unit": "nM"}, {"measurement": "half-life", "setting": "[4]", "value": 4.4, "unit": "h"}]}
{"molecule": "CC(C)[C@H](NC(=O)[C@H](CCCNC(=N)N)NC(=O)[C@H](CO)NC(=O)COCCOCCNC(=S)Nc1ccc2c(c1)C(=O)OC21c2ccc(O)cc2Oc2cc(O)ccc21)C(=O)N[C@H](C(=O)N1CCC[C@H]1C(=O)N[C@H]1C/C=C/C[C@H](C(=O)N[C@@H](CC(=O)O)C(=O)N[C@@H](C)C(=O)N[C@@H](CC(=O)O)C(N)=O)NC(=O)[C@H](Cc2ccccc2)NC(=O)[C@H](CCC(N)=O)NC1=O)C(C)C", "note": "(stereo in doubt; form 2)", "values": [{"measurement": "Kd", "setting": "PRMT5/MEP50 complex [5]", "value": "> 2000", "unit": "nM"}]}
{"molecule": "Ac-SRVVPGQFDDAD-NH2", "values": [{"measurement": "Ki", "setting": "PRMT5/MEP50 complex [1]", "value": 1800, "unit": "nM"}]}
{"molecule": "CC(=O)N[C@H](C(=O)N1CCC[C@H]1C(=O)N[C@H]1CCCCC[C@@H](C(=O)N[C@@H](CC(=O)O)C(=O)N[C@@H](C)C(=O)N[C@@H](CC(C(=O)O)C(=O)O)C(N)=O)NC(=O)[C@H](Cc2ccc([N+](=O)[O-])cc2)NC(=O)[C@H](CCC(N)=O)NC1=O)C(C)C", "values": [{"measurement": "inhibition", "setting": "Flp-In-T-REx-293 [6]", "value": "Active"}, {"measurement": "IC50", "setting": "[7]", "value": 654, "unit": "nM"}, {"measurement": "inhibition", "setting": "Flp-In-T-REx-293 [8]", "value": "Active"}]}
{"molecule": "CC(=O)N[C@H](C(=O)N1CCC[C@H]1C(=O)N[C@H]1CC/C=C/C[C@H](C(=O)N[C@@H](CC(=O)O)C(=O)N[C@@H](C)C(=O)N[C@@H](CC(=O)O)C(=O)N[C@@H](CCCCNC(=S)Nc2ccc3c(c2)C(=O)OC32c3ccc(O)cc3Oc3cc(O)ccc32)C(N)=O)NC(=O)[C@H](Cc2ccccc2)NC(=O)[C@H](CCC(N)=O)NC1=O)C(C)C", "note": "(Ac-VP[Hag]QF[dAllylGly]DADK(FITC)-NH2; staple (E) 3-6)", "values": [{"measurement": "Kd", "setting": "PRMT5/MEP50 complex [5]", "value": "> 2000", "unit": "nM"}]}
{"molecule": "CC(C)[C@H](NC(=O)[C@H](CCCNC(=N)N)NC(=O)[C@H](CO)NC(=O)COCCOCCNC(=S)Nc1ccc2c(c1)C(=O)OC21c2ccc(O)cc2Oc2cc(O)ccc21)C(=O)N[C@H](C(=O)N1CCC[C@H]1C(=O)N[C@H]1CCNC(=O)CC[C@H](C(=O)N[C@@H](CC(=O)O)C(=O)N[C@@H](C)C(=O)N[C@@H](CC(=O)O)C(N)=O)NC(=O)[C@H](Cc2ccccc2)NC(=O)[C@H](CCC(N)=O)NC1=O)C(C)C", "values": [{"measurement": "Kd", "setting": "PRMT5/MEP50 complex [5]", "value": "> 2000", "unit": "nM"}]}
{"molecule": "CC(=O)N[C@H](C(=O)N1CCC[C@H]1C(=O)N[C@H]1CCCCCC[C@H](C(=O)N[C@@H](CC(=O)O)C(=O)N[C@@H](C)C(=O)N[C@@H](CC(=O)O)C(=O)N[C@@H](CCCCNC(=S)Nc2ccc3c(c2)C(=O)OC32c3ccc(O)cc3Oc3cc(O)ccc32)C(N)=O)NC(=O)[C@H](Cc2ccccc2)NC(=O)[C@H](CCC(N)=O)NC1=O)C(C)C", "values": [{"measurement": "Kd", "setting": "PRMT5/MEP50 complex [5]", "value": "> 2000", "unit": "nM"}]}
